Compounds with a hit are over-represented: about 2.5% of the library has one in this group of screens.
SENP1 inh – human SENP1 catalytic domain inhibitors, primary screen, biochemical, FRET, uHTS. Sentrin-specific protease 1 (Homo sapiens), Q9P0U3. recombinant SENP1 catalytic domain, CyPet-SUMO1-YPet FRET cleavage. inhibition, % at 10 µM. 360,000 tested, 0.21% active. AID 624204, 2012;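 active = inhibition at least 30% at 10 µM, raw YFP signal under a set limit, fluorescence ratio 0.5 to 1.5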
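Test system: human SENP1 catalytic domain; medium: Tris pH 8 buffer plus EDTA, NaCl, BME, BSA, NP40, catalase; incubation: 50 min reaction at room temperature; technique: FRET, CFP and YFP emission; controls: no-enzyme low control and enzyme-plus-DMSO high control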
SENP6 inh – SENP6 protease inhibitors, primary screen, biochemical, luminescence, uHTS; inhibition, % at 10 µM; 330,000 tested, 1.8% active; Sentrin-specific protease 6 (Homo sapiens), Q9GZR1; AID 2599, 2010; Recombinant SENP6 catalytic domain, aminoluciferin luminescence;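 active = inhibition above about 50% at the single tested dose, limit read from the data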
SENP7 block – SENP7 protease inhibitors, primary screen, biochemical, luminescence, uHTS; 330,000 tested, 1.5% active; inhibition, % at 5 µM; recombinant SENP7, Z-RLRGG-aminoluciferin luminescence, 40 min; Sentrin-specific protease 7 (Homo sapiens), Q9BQF6;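 active = inhibition above about 50% at the single test dose, limit read from the data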
Target sequence (Q9BQF6 706-1050 limits assumed): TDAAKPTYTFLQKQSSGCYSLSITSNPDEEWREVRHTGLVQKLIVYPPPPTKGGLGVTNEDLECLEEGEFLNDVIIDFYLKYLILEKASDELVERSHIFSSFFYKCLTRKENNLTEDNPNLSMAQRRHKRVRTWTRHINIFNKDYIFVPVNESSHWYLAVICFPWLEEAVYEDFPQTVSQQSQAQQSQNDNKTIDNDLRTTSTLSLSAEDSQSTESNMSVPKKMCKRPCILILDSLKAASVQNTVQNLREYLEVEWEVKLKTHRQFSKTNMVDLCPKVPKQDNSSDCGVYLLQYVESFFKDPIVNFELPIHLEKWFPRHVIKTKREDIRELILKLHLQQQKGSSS
SENP8 block-1 – human SENP8 protease inhibitors, primary screen, biochemical, fluorescence, Nedd8 protein substrate, uHTS | recombinant SENP8 | 360,000 tested, 0.64% active | AID 602440, 2012 | Sentrin-specific protease 8 (Homo sapiens), Q96LD8 | inhibition, % at 20 µM; in the data active = inhibition mostly above about 40%, no sharp cut-off; inactive = mostly below about 27%
Target sequence (Q96LD8 whole entry, looked up): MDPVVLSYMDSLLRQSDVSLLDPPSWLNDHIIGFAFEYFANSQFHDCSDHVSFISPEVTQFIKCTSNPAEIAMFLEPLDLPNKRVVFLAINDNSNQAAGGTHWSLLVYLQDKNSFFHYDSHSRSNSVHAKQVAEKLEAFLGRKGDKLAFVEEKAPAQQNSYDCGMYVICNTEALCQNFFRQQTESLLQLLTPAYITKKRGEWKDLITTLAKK
SENP8 block-2 – SENP8 protease inhibitors, primary screen, biochemical, luminescence; 330,000 tested, 1.2% active; AID 2540, 2010; Sentrin-specific protease 8 (Homo sapiens), Q96LD8; inhibition, % at 10 µM; purified SENP8, Z-RLRGG-aminoluciferin cleavage; in the data active = inhibition above about 50%
SENP8 confirm – SENP8 protease inhibitors, retest, confirmation, biochemical, luminescence, single concentration; 6,200 tested, 40% active; Recombinant SENP8, Z-RLRGG-aminoluciferin luminescence, 60 min; AID 488912, 2010; inhibition, % at 12.5 µM; shares compounds with SENP7 block;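 active = mean inhibition across replicates above about 50%, limit read from the data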
SENP6 confirm – SENP6 protease inhibitors, confirmation, biochemical, luminescence, single concentration | shares compounds with SENP7 block | recombinant SENP6, Z-RLRGG-aminoluciferin luminescence | inhibition, % at 12.5 µM | 6,200 tested, 58% active
SENP7 confirm – SENP7 protease inhibitors, retest, confirmation, biochemical, luminescence, single concentration; shares compounds with SENP7 block; recombinant SENP7, Z-RLRGG-aminoluciferin luminescence, 40 min; inhibition, % at 12.5 µM; 6,200 tested, 69% active; AID 488917, 2010
Casp3 SENP sel – caspase-3 protease inhibitors, confirmation, selectivity assay for SENP inhibitor project, biochemical, single concentration; shares compounds with SENP7 block; purified caspase-3, Z-DEVD-aminoluciferin luminescence, 60 min; inhibition, % at 12.5 µM; 6,200 tested, 60% active;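 active = mean inhibition above about 50%, limit read from the data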
SENP luc ctr – interferes with luciferase luminescence in SENP counter-screen. shares compounds with SENP7 block. Pre-incubated SENP8/Z-RLRGG-aminoluciferin, luciferase luminescence interference. inhibition, % at 12.5 µM. 6,200 tested, 39% active. AID 488919;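 active = mean inhibition above about 50% when retested at one dose, limit read from the data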
Of the large screens only hits and unclear results are named; the others gave an inactive call (follow-up assays come after a bar, where shown).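 The calls were made as follows, unless noted: active = mean inhibition above about 50% in the one-dose retest (limit read from the data); inactive = the rest.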

CC1CC(=Cc2ccc(N)cc2)C(=O)O1 (centres undefined)	none (no result: SENP6 inh, SENP7 block, SENP8 block-2)
Clc1ccc(/C=N/NC2=Nc3cccc4cccc2c34)cc1	none
Cc1ccc(-c2nc(-c3ccccn3)no2)cc1[N+](=O)[O-]	SENP6 inh 92, SENP7 block 88, SENP8 block-2 85 | SENP8 confirm 63 | SENP6 confirm 83 | SENP7 confirm 88 | Casp3 SENP sel 85 | SENP luc ctr inactive
CNC(=O)Nc1ccccc1C(=O)NCc1ccccc1	none
COc1ccc(OCC(=O)N(Cc2ccco2)C2CCS(=O)(=O)C2)cc1 (centres undefined)	none
O=C(NCc1ccccc1)c1ccc2c(=O)n(CC3CCCO3)c(=S)[nH]c2c1 (centres undefined)	none
Cc1cnc(C(=O)Nc2ccccc2F)cn1	SENP6 inh 68 | SENP8 confirm inactive | SENP6 confirm inactive | SENP7 confirm 74 | Casp3 SENP sel 75 | SENP luc ctr inactive
CCOc1ccc2nc(N3CCCCCC3)sc2c1	SENP6 inh 55, SENP7 block 62 | SENP8 confirm 51 | SENP6 confirm 55 | SENP7 confirm 84 | Casp3 SENP sel 50 | SENP luc ctr 57
Cc1cnc(C(=O)Nc2ccccc2-n2cccc2)cn1	none
Cc1ccc(NC(=O)CCC(=O)c2cccs2)nc1	none
Cc1ccc(C(=O)O/N=C(\N)c2ccccn2)c(Cl)c1	SENP6 inh 96, SENP7 block 99, SENP8 block-2 96 | SENP8 confirm 98 | SENP6 confirm 99 | SENP7 confirm 102 | Casp3 SENP sel 98 | SENP luc ctr 98
O=C(CSc1ccccn1)N/N=C/c1cc([N+](=O)[O-])ccc1O	SENP6 inh 52.2, SENP8 block-1 26.8 | SENP8 confirm inactive | SENP6 confirm inactive | SENP7 confirm 65.2 | Casp3 SENP sel 57.9 | SENP luc ctr inactive
COc1c(OC(C)=O)ccc(/C=C/c2ccc3cccc(OC)c3n2)c1[N+](=O)[O-]	none
Cc1ccc(C)c(NC(=O)CN(C)C(=O)c2ccccc2OCc2ccccc2Cl)c1	none
CC(=O)N1c2ccc(S(=O)(=O)NCCC(=O)Nc3ccc(OC(F)(F)F)cc3)cc2CC1C (centres undefined)	none
Cc1ccc(C(=O)NCCc2ccccc2)cc1	SENP6 inh 53, SENP7 block 54 | SENP8 confirm inactive | SENP6 confirm inactive | SENP7 confirm 77 | Casp3 SENP sel 79 | SENP luc ctr 58
O=C(N/N=C/c1ccccc1Cl)c1ccc(F)cc1	SENP6 inh 69.2 | SENP8 confirm inactive | SENP6 confirm inactive | SENP7 confirm inactive | Casp3 SENP sel inactive | SENP luc ctr inactive
O=C(Nc1ccc(OCc2ccccc2)cc1)c1ccccc1	SENP7 block 66.6 | SENP8 confirm inactive | SENP6 confirm inactive | SENP7 confirm inactive | Casp3 SENP sel inactive | SENP luc ctr inactive
COc1ccc2c(c1)C(=O)c1ccccc1CO2	SENP6 inh 56 | SENP8 confirm 70 | SENP6 confirm 74 | SENP7 confirm 91 | Casp3 SENP sel 67 | SENP luc ctr 67
CSc1nc(C)cc(Oc2ccccc2)n1	none
CCNC(=S)N/N=C/c1ccc(C(=O)O)cc1	none
O=C(Nc1ccccc1)c1ccc(COc2ccccc2)cc1	SENP7 block 63.5 | SENP8 confirm inactive | SENP6 confirm inactive | SENP7 confirm inactive | Casp3 SENP sel inactive | SENP luc ctr inactive
O=C(Nc1ccc(O)cc1C(=O)O)c1cccc(Br)c1	SENP6 inh 95, SENP7 block 83, SENP8 block-2 88 | SENP8 confirm 94 | SENP6 confirm 92 | SENP7 confirm 98 | Casp3 SENP sel 90 | SENP luc ctr 92
NS(=O)(=O)c1ccc(CNC(=O)c2cccnc2Cl)cc1	none
Cc1csc(NC(=O)c2cc3c(s2)CCCCC3)n1	SENP6 inh 92, SENP7 block 98, SENP8 block-2 94 | SENP8 confirm 96 | SENP6 confirm 97 | SENP7 confirm 101 | Casp3 SENP sel 92 | SENP luc ctr 89
CN1CCN(C(=O)CCN2C(=O)/C(=C/c3ccc(F)cc3)SC2=S)CC1	none
C[C@H](CO)N1C[C@H](C)[C@@H](CN(C)S(=O)(=O)c2ccc(F)cc2)Oc2ccc(NC(=O)C3CCCCC3)cc2C1=O	none
COc1ccc(/C=N/NC(=O)c2ccoc2C)cc1OC	SENP6 inh 56 | SENP8 confirm inactive | SENP6 confirm inactive | SENP7 confirm 70 | Casp3 SENP sel 80 | SENP luc ctr 52
Cc1cnc(NC(=O)c2cc3c(s2)CCCC3)s1	SENP6 inh 88, SENP7 block 85, SENP8 block-2 81 | SENP8 confirm 88 | SENP6 confirm 88 | SENP7 confirm 97 | Casp3 SENP sel 79 | SENP luc ctr 56
O=C(COC(=O)c1cccnc1Cl)c1ccc(Cl)cc1Cl	SENP6 inh 84.7, SENP7 block 67.0 | SENP8 confirm inactive | SENP6 confirm inactive | SENP7 confirm 88.5 | Casp3 SENP sel 77.7 | SENP luc ctr 74.2
C/C=C(\C)C(=O)O[C@H](c1cc2ccc(=O)oc2cc1OC)[C@@H](O)C(C)(C)O	none
Cc1ccc(-c2nc(-c3ccccn3)no2)cc1	SENP6 inh 99, SENP7 block 99, SENP8 block-2 98 | SENP8 confirm inactive | SENP6 confirm 101 | SENP7 confirm 103 | Casp3 SENP sel 100 | SENP luc ctr 99
O=C(c1ccc(Cl)cc1)c1coc2ccc(O)cc12	SENP6 inh 86, SENP7 block 77, SENP8 block-2 78 | SENP8 confirm inactive | SENP6 confirm 88 | SENP7 confirm 99 | Casp3 SENP sel 73 | SENP luc ctr inactive
O=C(O)/C=C/c1cccc(NC(=O)c2ccccc2)c1	SENP6 inh 72, SENP7 block 69 | SENP8 confirm 69 | SENP6 confirm 66 | SENP7 confirm 90 | Casp3 SENP sel 91 | SENP luc ctr 71
